Assay outcomes from PubChem BioAssay.
ABHD5 PLIN5 PPI = inhibitors of human ABHD5-perilipin-5 interaction; Q00G26+Q8WTS1; Split G. princeps luciferase complementation, luminescence, 4 h; inhibition, % at 4 µM; 0.78% of 360,000 active; AID 602281;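 active = inhibition above the mean inhibition across every tested compound plus 3 SD, cut at about 22% in these data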;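 also: 0% = DMSO only wells and the 100% control is not disclosed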
GRK2 inh = inhibitors of human GRK2 displacing RNA aptamer. P25098. bead flow cytometry, FAM-aptamer displacement from GRK2. inhibition of aptamer binding, % at 10 µM. 0.59% of 330,000 active. AID 488847;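 active = inhibition of aptamer binding above 40%, roughly 3 SD of noise, on plates passing a quality check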;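 also: median bead fluorescence of bound FAM aptamer so fluorescent compounds give negative values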
NadD block = NadD (S. aureus) enzyme inhibition | purified NadD enzyme, colorimetric absorbance read-out | inhibition, % at 20 µM | 0.78% of 360,000 active | AID 602399; in the data active = inhibition above about 26%
SENP1 FRET inh = blocks the human SENP1 SUMO protease catalytic domain; recombinant SENP1 catalytic domain, CyPet-SUMO1-YPet FRET cleavage; AID 624204; inhibition, % at 10 µM; 0.21% of 360,000 active;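 active = inhibition at least 30% at 10 µM, raw YFP signal under a set limit, fluorescence ratio 0.5 to 1.5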;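 also: 0% = enzyme with DMSO and 100% = no enzyme wells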
Target sequence (Q9P0U3 419-644 limits assumed): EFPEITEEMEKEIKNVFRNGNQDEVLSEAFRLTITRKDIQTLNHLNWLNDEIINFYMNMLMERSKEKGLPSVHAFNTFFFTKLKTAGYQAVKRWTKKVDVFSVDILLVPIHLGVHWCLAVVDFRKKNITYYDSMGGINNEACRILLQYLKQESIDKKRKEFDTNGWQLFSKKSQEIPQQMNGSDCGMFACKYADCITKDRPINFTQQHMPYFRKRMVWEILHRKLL
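Assay system: hSENP1 catalytic domain, recombinant. Amount: SENP1 enzyme, 20 pM final. Schedule: 50 min reaction, RT, dark. Technique: FRET, CFP and YFP emission. Control set: no-enzyme wells low, DMSO-plus-enzyme wells high control.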
B2AR ag = agonists of human beta-2 adrenergic receptor inducing internalization; P07550; Am2.2-beta2AR cells, FAP receptor internalization, flow cytometry; response, % (concentration not given with the values); 0.43% of 340,000 active;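 active = response above a set limit, near 3 SD of response in nonfluorescent compounds, cut at about 42% in these data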
B2AR ag CP1 = activates human beta-2 adrenergic receptor; shares compounds with B2AR ag; Am2.2-beta2AR cells, FAP surface receptor, flow cytometry; stronger effect = lower value; percent response (surface receptor), % at 10 µM; 25% of 1,100 active;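 active = surface receptor percent response at or below 58%, roughly 3 SD from nonfluorescent compounds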
B2AR FAP counter = flagged in Am2.2 fluorescence counterscreen for beta-2AR agonists. 1,100 tested, under 10 active. shares compounds with B2AR ag. calls only at 10 µM. AID 588765. Am2.2 cells, FAP fluorogen flow cytometry; stronger effect = lower value;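 active = percent response below a set limit in fluorescence channel 1 and below 50% in channel 8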
ABHD5 PLIN5 conf = confirmation of human ABHD5-PLIN5 interaction inhibitors; shares compounds with ABHD5 PLIN5 PPI; 67% of 2,200 active; inhibition, % at 4 µM; biochemical ABHD5-PLIN5 interaction, luminescence; AID 651612; in the data active = inhibition above about 23%;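 also: 0% = DMSO vehicle wells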
HNF4 split-luc = active in HNF4 split-luciferase counter-screen for ABHD5-PLIN5 inhibitors; 77% of 2,200 active; inhibition, % at 4 µM; HNF4 dimerization, luminescence, biochemical; shares compounds with ABHD5 PLIN5 PPI;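 active = mean inhibition across replicate wells exceeding the computed hit threshold, cut at about 13% in these data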;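 also: light from luciferase halves that rejoin when HNF4 fusion proteins dimerize; 0% = DMSO only wells and the 100% control is not given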
Target sequence (P41235 whole entry, looked up, the tested form may be a part): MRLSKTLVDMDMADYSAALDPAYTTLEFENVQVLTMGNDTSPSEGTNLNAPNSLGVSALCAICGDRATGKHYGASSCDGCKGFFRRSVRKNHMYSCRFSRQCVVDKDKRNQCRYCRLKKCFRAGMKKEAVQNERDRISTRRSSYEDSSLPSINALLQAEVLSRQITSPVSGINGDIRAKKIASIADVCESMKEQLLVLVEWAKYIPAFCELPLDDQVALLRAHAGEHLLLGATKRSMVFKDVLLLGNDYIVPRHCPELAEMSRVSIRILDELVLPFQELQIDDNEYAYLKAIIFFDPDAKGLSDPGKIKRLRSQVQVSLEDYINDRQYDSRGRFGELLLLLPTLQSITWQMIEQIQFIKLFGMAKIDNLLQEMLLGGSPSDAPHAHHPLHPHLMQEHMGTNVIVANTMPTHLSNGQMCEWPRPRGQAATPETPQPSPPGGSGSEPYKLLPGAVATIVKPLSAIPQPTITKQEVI
Starred values were filed as active, the others as inactive; i = inactive; . = not tested or not shown; + = active, no number. The list is not random: actives were taken first. Their share in the collection is about 2.5%.

SMILES | ABHD5 PLIN5 PPI | GRK2 inh | NadD block | SENP1 FRET inh | B2AR ag | B2AR ag CP1 | B2AR FAP counter | others
CCCCCCn1c(O)c(C=Nc2c(C)n(C)n(-c3ccccc3)c2=O)c(=O)[nH]c1=O | -12 | 0 | -1 | -4 | 48* | 48* | i
COc1c(C)cc(C(=O)C2CCCN(C3CCOCC3)C2)cc1C (centres undefined) | 0 | 2 | 5 | 0 | 58* | 125 | i
O=C(O)c1ccc(-n2c(O)c(/C=C3\C=Nc4ccccc43)c(=O)[nH]c2=O)cc1 | 29* | 2 | -6 | -34 | -1 | . | . | ABHD5 PLIN5 conf=32*;HNF4 split-luc=54*
CC(C)n1c(O)c(C2c3cc(Cl)ccc3Oc3[nH]c(=O)n(C(C)C)c(=O)c32)c(=O)[nH]c1=O (centres undefined) | 37* | . | -2 | -5 | 59* | 48* | +
CC(NCc1ccccc1Cl)C(O)c1ccccc1 (centres undefined) | -3 | 1 | -1 | 4 | 0 | 112 | i
CCCCCN1C(=O)c2ccccc2[C@@]2(C(=O)OCC)Cc3cc(OC)ccc3[C@@H]12 | 25* | . | -5 | -1 | . | . | . | ABHD5 PLIN5 conf=14;HNF4 split-luc=12
COC(=O)C1=C(c2c(C)noc2C)C[C@@H]2CC[C@H]1N2C(=O)NCc1ccc(F)cc1 | 7 | 1 | -3 | 1 | -5 | . | .
O=C(NN=Cc1ccc(N(CCCl)CCCl)cc1)c1cc(=O)[nH]c(=O)[nH]1 | 0 | . | 5 | 13 | -1 | . | .
CC/C(=N\NC(=O)c1ccccc1)c1c(O)n(C2CCCCC2)c(=O)[nH]c1=O | 9 | 6 | 6 | -19 | 10 | . | .
C=CCN1CCc2cccc3c2[C@H]1Cc1ccc(O)c(O)c1-3 | 2 | 2 | 11 | -10 | -8 | . | .
CCOc1cc(CNC(C)C(O)c2ccccc2)cc(Cl)c1OCC (centres undefined) | 6 | 0 | -5 | 0 | 0 | 112 | i
CC(NCc1ccc(Cl)c(Cl)c1)C(O)c1ccccc1 (centres undefined) | 6 | 1 | -12 | 1 | 4 | 85 | i
COc1cc(C(O)CNC(C)C)cc(F)c1OC (centres undefined) | 6 | . | 1 | 0 | 1 | 112 | i
CCNCC(O)c1cccc(O)c1 (centres undefined) | -12 | 0 | -4 | 2 | -7 | 106 | i
CC(=O)OC1CC[C@]2(C#N)[C@H]3CC[C@]4(C)[C@H](C5C=CC(=O)O5)CCC4(O)C3CCC2(O)C1 (some centres undefined) | 4 | 6 | -1 | 4 | -5 | . | .
CN(C)[C@@H]1C(=O)C(C(N)=O)=C(O)[C@@]2(O)C(=O)C3=C(O)c4c(O)cccc4[C@@](C)(O)C3C[C@@H]12 (some centres undefined) | 1 | 3 | 5 | 25 | 8 | . | .
CC(=Nc1ccccc1N)c1c(O)n(C)c(=O)n(C)c1=O | 3 | 0 | 9 | 2 | 15 | . | .
COc1ccc(CC2NCC(O)C2OC(C)=O)cc1 (centres undefined) | -7 | . | 0 | 3 | 110* | 20* | +
O=C1NC(=O)C(=Cc2ccc(Cl)cc2)C(=O)N1 | 27* | . | 19 | -3 | . | . | . | ABHD5 PLIN5 conf=76*;HNF4 split-luc=75*
Brc1ccc2c(c1)C(OC1CN3CCC1CC3)c1ccccc1CS2 (centres undefined) | 29* | 0 | 6 | 1 | 50* | 77 | i | ABHD5 PLIN5 conf=11;HNF4 split-luc=12*
CC(NCc1ccccc1C(F)(F)F)C(O)c1ccccc1 (centres undefined) | -4 | 0 | -5 | 1 | -2 | 102 | i
Cc1c(NC(NC(=O)CF)C(Cl)(Cl)Cl)c(=O)n(-c2ccccc2)n1C (centres undefined) | 4 | 0 | 0 | 1 | -1 | . | .
COc1cc2c(cc1OC)C13CCN4CC5=CCOC(CC(=O)O)C(C5CC41)C3N2 (centres undefined) | -4 | . | 1 | -6 | -4 | . | .
OC12ONC(c3ccccn3)C1N1CCC2CC1 (centres undefined) | 52* | 0 | 1 | 1 | 8 | 83 | i | ABHD5 PLIN5 conf=2;HNF4 split-luc=25*
COc1ccc(OC)c2c1CCC1NCCOC21 (centres undefined) | 11 | 0 | 4 | -4 | 1 | 110 | i
SMILES | ABHD5 PLIN5 PPI | GRK2 inh | NadD block | SENP1 FRET inh | B2AR ag | B2AR ag CP1 | B2AR FAP counter | others
CN1C(=O)C(=Cc2cccnc2)C(=O)N(C)C1=O | 27* | 1 | -2 | -1 | 2 | . | . | ABHD5 PLIN5 conf=37*;HNF4 split-luc=49*
CCOC(=O)[C@]12Cc3cc(C)ccc3[C@H]1N(C1CCCCC1)C(=O)c1cc(OC)ccc12 | 61* | . | 5 | -2 | . | . | . | ABHD5 PLIN5 conf=43*;HNF4 split-luc=54*
Cc1noc(C)c1COc1ccc(C(=O)NCC2(N(C)C)CCCCC2)cc1 | 5 | . | -1 | 2 | . | . | .
CCC(=O)Nc1ccc(Cl)c(Cl)c1 | 5 | . | 2 | 2 | -4 | . | .
COC(=O)CC(=O)c1ccc2c(c1)OCO2 | -2 | 0 | -1 | 4 | -6 | . | .
Cc1ccccc1CN1Cc2cnnn2-c2ccccc2C1C#N (centres undefined) | 74* | . | 5 | -1 | 41 | . | . | ABHD5 PLIN5 conf=96*;HNF4 split-luc=96*
CCN1C(=O)C(=C/C=C/c2ccco2)C(=O)N(CC)C1=S | 5 | 30 | 22 | -15 | -3 | . | .
COc1ccc(CC(C)NCCC(c2ccccc2)c2ccccc2)cc1 (centres undefined) | 1 | 0 | -3 | 1 | 21 | 105 | i
COOCC1(C(=O)OC)C[C@H](c2ccc(OC)cc2)N(Cc2ccccc2OC)[C@@H]1c1ccccc1C (some centres undefined) | -13 | . | . | -1 | . | . | .
CC[n+]1c(/C=C/C=C/c2ccc(N(C)C)cc2)sc2ccccc21 | 16 | 22 | -9 | 26 | 46* | 105 | i
O=C(Cc1ccccc1)N1CCN(Cc2ccc(F)cc2)CC1 | 4 | 3 | 0 | 1 | -2 | . | .
COc1ccc(OC)c(C(O)C2CCCCN2)c1 (centres undefined) | -1 | 4 | -10 | 2 | 2 | 109 | i
Clc1ccc2[nH]c3c(c2c1)CCNC3 | 7 | 0 | -2 | 1 | -3 | . | .
O=[N+]([O-])c1cccc(NP(=O)(Oc2ccccc2)Oc2ccccc2)c1 | 0 | 0 | -14 | 2 | -12 | . | .
CN1C(=O)C(=Cc2ccccc2OS(=O)(=O)c2ccccc2)C(=O)N(C)C1=O | 45* | 0 | 5 | 0 | 5 | . | . | ABHD5 PLIN5 conf=76*;HNF4 split-luc=74*
COc1ccc(OC)c([C@@H](O)[C@H](C)NC(C)(C)C)c1 | -4 | 0 | -2 | -1 | -5 | 121 | i
CCOC(=O)NC1CCc2cc(OC)c(OC)c(OC)c2-c2ccc(OC)c(=O)cc21 (centres undefined) | -8 | . | 3 | 1 | 10 | . | .
